This is an account of results in ChEMBL document CHEMBL4610036, “Discovery of small molecule antagonists of chemokine receptor CXCR6 that arrest tumor growth in SK-HEP-1 mouse xenografts as a model of hepatocellular carcinoma” (Bioorg Med Chem Lett, 2020).

In experiment [1] the target is T1, C-X-C chemokine receptor type 6 (Homo sapiens, UniProt O00574). In words: Inhibition of CXCR6-mediated cell invasion in human SKHEP1 cells after 72 hrs by transwell assay. Format: cell-based. The settings on record: SK-HEP1. Put shortly:
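SK-HEP-1 cells, 100k/well in 0.2% FBS, seeded in upper chamber of a chemotaxis plate coated with matrigel (250 μg/ml). CXCL16 (0.6 μg/ml) in lower chamber; compound in both chambers. Kept at 37 °C, 5% CO2 and imaged hourly in IncuCyte. Migration quantified as confluence from phase-contrast images.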
Target sequence in this assay (O00574 whole entry, looked up): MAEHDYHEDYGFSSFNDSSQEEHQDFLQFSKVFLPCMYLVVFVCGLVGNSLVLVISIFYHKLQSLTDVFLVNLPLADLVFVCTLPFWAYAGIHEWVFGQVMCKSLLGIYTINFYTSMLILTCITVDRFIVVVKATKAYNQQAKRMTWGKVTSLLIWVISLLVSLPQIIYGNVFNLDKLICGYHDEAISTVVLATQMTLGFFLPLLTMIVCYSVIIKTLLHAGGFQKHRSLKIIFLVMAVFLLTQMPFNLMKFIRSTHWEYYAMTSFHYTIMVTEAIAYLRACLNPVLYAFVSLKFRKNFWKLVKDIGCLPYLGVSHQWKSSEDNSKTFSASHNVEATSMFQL

Experiment [2] deals with T1, C-X-C chemokine receptor type 6. The experiment can be described thus: Antagonist activity at Prolink-tagged human CXCR6 receptor assessed as inhibition of forskolin-induced cAMP accumulation by DiscoveRx cell based assay. Format: functional. The method in brief: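 Lance Ultra TR-FRET cAMP assay in CXCR6 β-arrestin cells, 500 cells/well in OptiMEM/2% FBS, grown overnight. Compound added, then forskolin (2.5 mM stock) in HBSS/HEPES/BSA/RO-20-1724 with or without 20 nM CXCL16, 30 min at room temperature. Eu-cAMP tracer and ULight anti-cAMP antibody added, read after 30 min. Curve fit with Hill slope 1; ≥2 independent runs.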
A general note: cAMP levels reflect the balance of adenylyl cyclase and phosphodiesterase activity.
Target sequence in this assay (O00574 whole entry): as the sequence (O00574 whole entry, looked up) above

For experiment [3] the target is unchanged. In words: Antagonist activity at Prolink-tagged human CXCR6 receptor assessed as inhibition of CXCL16-induced beta-arrestin recruitment by DiscoveRx cell based assay relative to control. More on the design: concentration or dose not given beside the values. The method in brief: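 CXCR6 β-arrestin cells in assay media without G418/hygromycin, 800 cells/well, grown overnight at 37 °C; compounds added acoustically (DMSO ≤0.3%), then 20 nM CXCL16 (final) for 90 min at 37 °C. PathHunter luminescence read. Normalized between CXCL16-alone and no-ligand wells; four-parameter fit with Hill slope fixed at 1; at least two runs on different days, averaged pIC50 ± SD.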
(In general: Recruitment of arrestin is a read-out of receptor activation apart from second messengers.)
Target sequence in this assay (O00574 whole entry, looked up): as above

For experiment [4] the target is unchanged. In words: Antagonist activity at Prolink-tagged human CXCR6 receptor assessed as inhibition of CXCL16-induced beta-arrestin recruitment by DiscoveRx cell based assay.
Target sequence in this assay (O00574 whole entry): as the sequence (O00574 whole entry, looked up) above
The target is the same in experiment [5]. The experiment can be described thus: Antagonist activity at Prolink-tagged human CXCR6 receptor assessed as inhibition of forskolin-induced cAMP accumulation by DiscoveRx cell based assay relative to control. It is filed as functional. Details: concentration or dose not given beside the values. The method in brief:
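CXCR6 β-arrestin cells in OptiMEM with 2% FBS, 500 cells/well, grown overnight; compounds added, then forskolin with 20 nM CXCL16 (stock concentrations) in HBSS/HEPES/BSA with RO-20-1724, 30 min at room temperature. cAMP read by LANCE Ultra TR-FRET after a further 30 min. Hill slope fixed at 1; at least two runs on different days, averaged pIC50 ± SD.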
Target sequence in this assay (O00574 whole entry, looked up): as above

The source made the active and inactive calls. The rule behind the calls is not given here. Where only a bound is given, the exact number is not on record here.

Take `COc1cc(C(=O)N[C@@H]2C[C@H]3CCC[C@@H](C2)N3Cc2nc3c(Cl)cccc3s2)cc(OC)c1OC`: in experiment [1], the inhibition (usually the relative decrease from the control value, in per cent) is “Active”. The IC50 (usually the concentration that inhibits the measured activity by half) in experiment [2] worked out at 0.9 µM; in experiment [4] it was 0.13 µM. Moreover, the values for the inhibition in experiment [3] (concentration not given here) and in experiment [5] (concentration not given here) were 103% and 95%, respectively.
Take `COc1cc(C(=O)N[C@@H]2C[C@H]3CCC[C@@H](C2)N3CC(=O)Nc2cc(Cl)ccc2Cl)cc(OC)c1OC`: the values for the IC50 in experiment [2] and in experiment [4] were 0.7 µM and 0.13 µM, respectively. Also, the inhibition in experiment [3] (concentration not given here) turned out to be 99%; in experiment [5] (concentration not given here), 101%.
The corresponding values for `COc1cc(C(=O)N[C@@H]2C[C@H]3CCC[C@@H](C2)N3Cc2ccccc2Cl)cc(OC)c1OC` are 11.5 µM, 6.8 µM, 99% and 101%.
On to `COc1cc(C(=O)N[C@@H]2C[C@H]3CCC[C@@H](C2)N3CC(=O)Nc2cccc(Cl)c2Cl)cc(OC)c1OC`, for which the results for the IC50 in experiment [2] and in experiment [4] were 0.41 to 25.6 µM and 0.12 to 0.16 µM, respectively. The inhibition fell in the range of 96 to 102% in experiment [3] (concentration not given here) and 39 to 78% in experiment [5] (concentration not given here).
As for `COc1cc(C(=O)N[C@@H]2C[C@H]3CCC[C@@H](C2)N3Cc2cccc(Cl)c2)cc(OC)c1OC`, the IC50 in experiment [2] was 14.8 µM; in experiment [4], 9.5 µM. Also, the inhibition turned out to be 97% in experiment [3] (concentration not given here) and 100% in experiment [5] (concentration not given here).
`COc1cc(C(=O)N[C@@H]2C[C@H]3CCC[C@@H](C2)N3Cc2nc3ccccc3[nH]2)cc(OC)c1OC`: the 50% inhibitory concentration (IC50) in experiment [2] is > 40 µM; in experiment [4] it was 10.5 µM. For the same compound, the inhibition in experiment [3] (concentration not given here) turned out to be 84%. The inhibition entry in experiment [5] was “inactive”.
Turning to `COc1cccc(C(=O)N[C@@H]2C[C@H]3CCC[C@@H](C2)N3CC(=O)Nc2ccc(Cl)cc2)c1`, the figures for the IC50 in experiment [2] and in experiment [4] were 14.5 µM and > 40 µM, respectively. In experiment [3], the inhibition entry is “inactive”. Further, the inhibition in experiment [5] (concentration not given here) was found to be 87%.
With `COc1cc(C(=O)N[C@@H]2C[C@H]3CCC[C@@H](C2)N3Cc2nc3c(OC)cccc3s2)cc(OC)c1OC`, the IC50 in experiment [2] was > 50 µM; in experiment [4], 3.1 µM. Moreover, in experiment [3] (concentration not given here), the inhibition came out at 86%. The inhibition entry in experiment [5] was “inactive”.
As for `COc1ccccc1NC(=O)CN1[C@@H]2CCC[C@H]1C[C@H](NC(=O)c1cc(OC)c(OC)c(OC)c1)C2`, the IC50 is 14.7 µM in experiment [2] and 2.1 µM in experiment [4]. Also, the inhibition in experiment [3] (concentration not given here) amounted to 102%; in experiment [5] (concentration not given here), 100%.
Taken in the same sequence, the figures for `COc1cc(C(=O)N[C@@H]2C[C@H]3CCC[C@@H](C2)N3Cc2ccc3ccccc3n2)cc(OC)c1OC` were 40.3 µM, 6.7 µM, 88% and 88%.
As to `COc1ccc(CN2[C@@H]3CCC[C@H]2C[C@H](NC(=O)c2cc(OC)c(OC)c(OC)c2)C3)cc1`, the IC50 in experiment [2] and in experiment [4] was > 50 µM each time. Moreover, the inhibition result in experiment [3] and in experiment [5] was “inactive” throughout.
On to `COc1cc(C(=O)N[C@@H]2C[C@H]3CCC[C@@H](C2)N3Cc2nc3c(F)cccc3s2)cc(OC)c1OC`, for which the IC50 in experiment [2] was determined as 1.9 µM; in experiment [4] it was 0.11 µM. Also, the figures for the inhibition in experiment [3] (concentration not given here) and in experiment [5] (concentration not given here) were 103% and 105%, respectively.
In the case of `COc1cc(C(=O)N[C@@H]2C[C@H]3CCC[C@@H](C2)N3Cc2cn3ccccc3n2)cc(OC)c1OC`, the IC50 in experiment [2] and in experiment [4] was > 50 µM each time. Moreover, the inhibition entry in experiment [3] and in experiment [5] was “inactive” in each case.
Turning to `COc1cc(C(=O)N[C@@H]2C[C@H]3CCC[C@@H](C2)N3CCc2nc3ccccc3s2)cc(OC)c1OC`, the IC50 in experiment [2] and in experiment [4] was > 50 µM each time. For the same compound, the inhibition entry in experiment [3] and in experiment [5] was “inactive” throughout.
As to `COc1cc(C(=O)N[C@@H]2C[C@H]3CCC[C@@H](C2)N3Cc2cc3ccccc3s2)cc(OC)c1OC`, the IC50 in experiment [2] turned out to be 25 µM; in experiment [4], 0.9 µM. Moreover, the figures for the inhibition in experiment [3] (concentration not given here) and in experiment [5] (concentration not given here) were 93% and 49%, respectively.
Consider `COc1cc(C(=O)N[C@@H]2C[C@H]3CCC[C@@H](C2)N3Cc2c[nH]c3ccccc23)cc(OC)c1OC`, for which the IC50 in experiment [2] and in experiment [4] was > 50 µM in each case. The inhibition result in experiment [3] and in experiment [5] was “inactive” each time.
As to `COc1cc(C(=O)N[C@@H]2C[C@H]3CCC[C@@H](C2)N3CC(=O)Nc2ccccc2)cc(OC)c1OC`, the IC50 in experiment [2] worked out at 30.6 µM; in experiment [4] it was 5.8 µM. Also, the inhibition in experiment [3] (concentration not given here) came out at 65%; in experiment [5] (concentration not given here), 86%.
Taken in the same sequence, the figures for `COc1cc(C(=O)N[C@@H]2C[C@H]3CCC[C@@H](C2)N3CC(=O)Nc2ccccc2C#N)cc(OC)c1OC` were 7 µM, 0.93 µM, 91% and 105%.
In the case of `COc1cc(C(=O)N[C@@H]2C[C@H]3CCC[C@@H](C2)N3CC(=O)Nc2ccc(F)cc2)cc(OC)c1OC`, the IC50 in experiment [2] was found to be 30.7 µM; in experiment [4], 5.8 µM. The inhibition in experiment [3] (concentration not given here) is 100%; in experiment [5] (concentration not given here), 90%.
Taken in the same sequence, the figures for `COc1cc(C(=O)N[C@@H]2C[C@H]3CCC[C@@H](C2)N3CC(=O)Nc2cccc(Br)c2)cc(OC)c1OC` were 3.8 µM, 0.35 µM, 104% and 92%.
The corresponding values for `COc1cc(C(=O)N[C@@H]2C[C@H]3CCC[C@@H](C2)N3CC(=O)Nc2ccc(Cl)cc2)cc(OC)c1OC` are 14.2 µM, 1.5 µM, 101% and 93%.
Turning to `COc1cc(C(=O)N[C@@H]2C[C@H]3CCC[C@@H](C2)N3CC(=O)Nc2cc(C)ccc2C)cc(OC)c1OC`, the results for the IC50 in experiment [2] and in experiment [4] were 16.5 µM and 0.61 µM, respectively. The inhibition in experiment [3] (concentration not given here) worked out at 105%; in experiment [5] (concentration not given here), 108%.
For the compound `COc1cc(C(=O)N[C@@H]2C[C@H]3CCC[C@@H](C2)N3CC(=O)c2nc3ccccc3s2)cc(OC)c1OC`, the results for the IC50 in experiment [2] and in experiment [4] were > 50 µM and 12.7 µM, respectively. Also, the inhibition in experiment [3] (concentration not given here) stood at 75%. Moreover, the inhibition entry in experiment [5] was “inactive”.
For `COc1cc(C(=O)N[C@@H]2C[C@H]3CCC[C@@H](C2)N3Cc2ccc3ccccc3c2)cc(OC)c1OC`, the IC50 in experiment [2] is 47.3 µM; in experiment [4] it was 3.4 µM. Besides, the inhibition in experiment [3] (concentration not given here) turned out to be 94%; in experiment [5] (concentration not given here), 30%.
For the compound `O=C(CN1[C@@H]2CCC[C@H]1C[C@H](NC(=O)c1ccccc1)C2)Nc1ccccc1`, the inhibition result in experiment [1], in experiment [3] and in experiment [5] was “inactive” in each case. In addition, the IC50 in experiment [2] is > 80 µM; in experiment [4] it was > 40 µM.
Regarding `COc1ccc(C(=O)N[C@@H]2C[C@H]3CCC[C@@H](C2)N3CC(=O)Nc2ccc(Cl)cc2)cc1`, the IC50 in experiment [2] was 5.9 µM; in experiment [4], > 40 µM. Besides, the inhibition result in experiment [3] is “inactive”. The inhibition in experiment [5] (concentration not given here) was found to be 94%.
As to `COc1cc(C(=O)N[C@@H]2C[C@H]3CCC[C@@H](C2)N3CC(=O)Nc2c(C)cccc2C)cc(OC)c1OC`, the IC50 in experiment [2] and in experiment [4] was > 40 µM in each case. The inhibition entry in experiment [3] and in experiment [5] was “inactive” each time.
